# “Also recorded” adds a separate entry of the source.
# Experiments:
# [1] = Quantification of drugs in plasma by LC-MS/MS; type: in vivo, mice; conditions: for Alterations in blood levels when TPPU and DCF co-administered: TPPU 0.1 mg/kg/day + DCF 100 mg/kg
# COX = test: PGE2 in stomach as marker of COX activity; type: in vivo, mice; conditions: TPPU 0.1 mg/kg or OME 50 mg/kg + DCF 100 mg/kg
# [2] = tested on: DCF-induced intestinal ulcers; conditions: cited from earlier work
# recombinant mouse sEH = conditions: affinity purified recombinant mouse sEH; cited from earlier work
# TxB2/PGE2 = test: PGE2 and TxB2 in plasma; type: in vivo, mice; conditions: for Level of TxB2/PGE2 in plasma of DCF treated mice: TPPU 0.1 mg/kg or omeprazole 50 mg/kg + DCF 100 mg/kg
# [3] = tested on: gastric mucosa of Swiss Webster mice; test: Histopathological evaluation of stomach sections; type: in vivo; conditions: DCF 100 mg/kg alone or after TPPU 0.1 mg/kg or OME 50 mg/kg
# TNF-α = test: Inflammatory marker in serum by ELISA; type: in vivo, mice; conditions: for Level of TNF-α in serum versus DCF: pre-treatment TPPU 0.1 mg/kg or OME 50 mg/kg before DCF 100 mg/kg
# gastric epithelial cells = test: TUNEL assay of gastric cell apoptosis; type: in vivo, mice; conditions: for DCF-induced apoptosis of stomach epithelial cells (TUNEL) versus DCF: pre-treatment TPPU 0.1 mg/kg or OME 50 mg/kg before DCF 100 mg/kg
# IL-6 = test: Inflammatory marker in serum by ELISA; type: in vivo, mice; conditions: for Level of IL-6 in serum versus DCF: pre-treatment TPPU 0.1 mg/kg or OME 50 mg/kg before DCF 100 mg/kg; for Level of IL-6 in serum versus vehicle: DCF 100 mg/kg p.o. single dose
# Method in brief: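 Blood without anticoagulant was collected at sacrifice 6 h post-dose and spun at 4 °C. Serum IL-6 was measured with a pre-coated mouse ELISA kit, in duplicate, n=3–4 animals, reported as mean ± SD.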
# [4] = mice; cited from earlier work
# [5] = tested on: piroxicam-induced inflammatory bowel disease; conditions: cited from earlier work
# [6] = Quantification of pH in gastric content; type: in vivo, mice; conditions: DCF 100 mg/kg single dose; TPPU 0.1 mg/kg 7 days + DCF; omeprazole 50 mg/kg 5 days + DCF
# Swiss Webster mice = test: Diclofenac-induced gastric ulcers, ulcer index scoring; type: in vivo
# [7] = 16 h after radioactive omeprazole administration; cited from earlier work
# [8] = cited from earlier work
# CYP3A4 = conditions: cited from earlier work
compound,measurement,setting,value
"CCC(=O)N1CCC(NC(=O)Nc2ccc(OC(F)(F)F)cc2)CC1 [TPPU, N-[1-(1-oxopropyl)-4-piperidinyl]-N′-[4-(trifluoromethoxy)phenyl)-urea]",Alterations in blood levels when TPPU and DCF co-administered,[1],[…]
same,Effect on COX activity in stomach (level of PGE2) of DCF treated mice,COX,did not increase the activity of COX
same,Effect on DCF-induced intestinal ulcers,[2],decreased DCF-induced intestinal ulcers
same,Level of TxB2/PGE2 in plasma of DCF treated mice,TxB2/PGE2,increased the level of TxB2/PGE2
same,Histopathological observation of gastric mucosa,[3],Ulceration was minimal
same,Level of TNF-α in serum versus DCF,TNF-α,normalized the level of these cytokines; also recorded: decreased level of TNF-α significantly
same,DCF-induced apoptosis of stomach epithelial cells (TUNEL) versus DCF,gastric epithelial cells,decreased DCF-induced apoptosis of gastric cells; also recorded: decreased apoptosis significantly
same,Level of IL-6 in serum versus DCF,IL-6,normalized the level of these cytokines; also recorded: decreased level of IL-6 significantly
same,Oral availability,[4],high oral availability
"O=C(NC12CC3CC(CC(C3)C1)C2)N[C@H]1CC[C@H](Oc2ccc(C(=O)O)cc2)CC1 [t-AUCB, trans-4-[4-(3-adamantan-1-yl-ureido)-cyclohexyloxy]-benzoic acid]",Effect on piroxicam-induced inflammatory bowel disease,[5],decrease piroxicam (a COX inhibitor)-induced inflammatory bowel disease
"O=C(O)Cc1ccccc1Nc1c(Cl)cccc1Cl [Diclofenac, diclofenac sodium]",Effect on pH of stomach (gastric content),[6],did not alter the pH of stomachs
same,concentration at 6 h,"[1]; Swiss Webster, mouse, plasma, oral, Mean plasma concentration of DCF, mice that received DCF or DCF + TPPU",4000 ng/mL
same,Alterations in blood levels when TPPU and DCF co-administered,[1],not observed
same,"Mean plasma concentration of diclofenac, diclofenac only versus DCF + OME","[1]; difference not significant, n=4",approximately 2 times
same,Gastric ulcer score 18 h after dosing,"Swiss Webster mice; single DCF dose 100 mg/kg, 18 h",returned to normal levels
same,Levels of TxB2/PGE2 in plasma versus vehicle,TxB2/PGE2; DCF 100 mg/kg,significantly decreased
same,Levels of PGE2 in plasma versus vehicle,TxB2/PGE2; data not shown,not statistically (data not shown) different
same,Level of TxB2 in plasma,"TxB2/PGE2; mice treated with only DCF, level of detection 20 pM",< 20 pM
same,Histopathological observation of gastric mucosa,[3],ulceration was observed
same,Level of TNF-α in serum versus vehicle,TNF-α; DCF 100 mg/kg p.o. single dose,significant increase (p < 0.05); also recorded: increased level of TNF-α significantly
same,Apoptosis of stomach epithelial cells (TUNEL positive cells) versus vehicle,"gastric epithelial cells; DCF 100 mg/kg, listed as DCF",increased apoptosis significantly
same,Level of IL-6 in serum versus vehicle,IL-6,increased levels of IL-6 significantly
same,Level of IL-6 in serum versus vehicle,IL-6; listed as DCF,significant increase (p < 0.05)
COc1ccc2[nH]c([S+]([O-])Cc3ncc(C)c(OC)c3C)nc2c1 (stereo not shown) [Omeprazole],Radioactivity of the stomach relative to blood,[7],100 times
same,Incidence of ulceration relative to TPPU + DCF treated animals,Swiss Webster mice; OME 50 mg/kg + DCF 100 mg/kg versus TPPU 0.1 mg/kg + DCF,higher
same,Effect on COX activity in stomach (level of PGE2) of DCF treated mice,COX,did not increase the activity of COX
same,Level of TxB2/PGE2 in plasma of DCF treated mice,TxB2/PGE2,increased the level of TxB2/PGE2
same,Histopathological observation of gastric mucosa,[3],minimized gastric erosion
same,Level of TNF-α in serum versus DCF,TNF-α; listed as OME,normalized the level of these cytokines
same,DCF-induced apoptosis of stomach epithelial cells (TUNEL) versus DCF,gastric epithelial cells; listed as OME,decreased apoptosis significantly
same,Level of IL-6 in serum versus DCF,IL-6; listed as OME,normalized the level of these cytokines
same,Half-life monitored in the blood,[8],5 to 15 min
same,Effect on activity of CYP3A4,CYP3A4,increase activity of CYP3A4

# — article PMC5659729 (Life sciences, 2017)
